Results published in ChEMBL document CHEMBL2331092, “Bioactive sesterterpenoids from a Korean sponge Monanchora sp” (J Nat Prod, 2013).

Key:
Assay type in all cases: functional, cell-based
PANC-1 = assay: Cytotoxicity against human PANC1 cells assessed as inhibition of cell viability after 6 days by MTT assay; details: PANC-1, 144 h
Summary of the method: (§1)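 Temsirolimus, sunitinib, gemcitabine and 5-fluorouracil served as positive controls.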

[1] = Cytotoxicity against human MiaPaCa cells assessed as inhibition of cell viability after 6 days by MTT assay; details: MIA PaCa-2, 144 h; summary of the method: as §1
A498 = assay: Cytotoxicity against human A498 cells assessed as inhibition of cell viability after 6 days by MTT assay; details: A498, 144 h; summary of the method: as §1
ACHN = assay: Cytotoxicity against human ACHN cells assessed as inhibition of cell viability after 6 days by MTT assay; details: 144 h; summary of the method: as §1

| Compound | IC50 (PANC-1) [µM] | IC50 [1] [µM] | IC50 (A498) [µM] | IC50 (ACHN) [µM] |
| --- | --- | --- | --- | --- |
| O=c1[nH]cc(F)c(=O)[nH]1 [FLUOROURACIL] | 50 | – | – | – |
| Nc1ccn([C@@H]2O[C@H](CO)[C@@H](O)C2(F)F)c(=O)n1 [GEMCITABINE] | – | 3 | – | – |
| CC1=C[C@]2(C=C(CO)[C@H]3CC(=O)C(C)=C[C@H]3O2)O[C@H](/C=C(\C)CCC(=O)C(C)C)C1 [PHORBAKETAL E] | 25.3 | 16.7 | 12.5 | 18 |
| CC(=O)O[C@@H]1C[C@@H]2C(CO)=C[C@]3(C=C(C)C[C@@H](/C=C(\C)C/C=C/C(C)(C)OO)O3)O[C@@H]2C=C1C [PHORBAKETAL F] | > 50 | > 50 | > 50 | > 50 |
| CC(=O)O[C@H]1C[C@@H]2C(CO)=C[C@]3(C=C(C)C[C@@H](/C=C(\C)C/C=C/C(C)(C)OO)O3)O[C@@H]2C=C1C [PHORBAKETAL G] | > 50 | > 50 | > 50 | > 50 |
| CC(C)=CCC/C(C)=C/[C@@H]1CC(C)=C[C@]2(C=C(C=O)[C@H]3C[C@@H](O)C(C)=C[C@H]3O2)O1 [PHORBAKETAL H] | > 50 | > 50 | 9.8 | > 50 |
| CC(C)=CCC/C(C)=C/[C@@H]1CC(C)=C[C@]2(C=C(C=O)[C@H]3CC(=O)C(C)=C[C@H]3O2)O1 [PHORBAKETAL I] | 12.8 | 22 | 9 | 22.3 |
| CC(=O)O[C@@H]1C[C@@H]2C(C=O)=C[C@]3(C=C(C)C[C@@H](/C=C(\C)CCC=C(C)C)O3)O[C@@H]2C=C1C [PHORBAKETAL J] | > 50 | > 50 | > 50 | > 50 |
| CC(=O)O[C@H]1C[C@@H]2C(C=O)=C[C@]3(C=C(C)C[C@@H](/C=C(\C)CCC=C(C)C)O3)O[C@@H]2C=C1C [PHORBAKETAL K] | > 50 | > 50 | > 50 | > 50 |
| C=C(C[C@H](O)/C=C(\C)CC/C=C(\C)CCC=C(C)C)[C@H]1CC(=O)C(C)=C[C@H]1O [PHORBIN A] | 7.8 | 5.2 | 4.9 | 10 |
| CCN(CC)CCNC(=O)c1c(C)[nH]c(/C=C2\C(=O)Nc3ccc(F)cc32)c1C [SUNITINIB] | – | – | – | 2.5 |
| CO[C@H]1C[C@@H]2CC[C@@H](C)[C@@](O)(O2)C(=O)C(=O)N2CCCC[C@H]2C(=O)O[C@H]([C@H](C)C[C@@H]2CC[C@@H](OC(=O)C(C)(CO)CO)[C@H](OC)C2)CC(=O)[C@H](C)/C=C(\C)[C@@H](O)[C@@H](OC)C(=O)[C@H](C)C[C@H](C)/C=C/C=C/C=C/1C [TEMSIROLIMUS] | – | – | 0.5 | – |
